High-throughput results from PubChem BioAssay.
TAAR1 agonist = human TAAR1 agonists, primary screen, Fluo-8 calcium fluorescence, CHO RD-HGA16 cells; Trace amine-associated receptor 1 (Homo sapiens), Q96RJ0; vehicle wells 0%, saturating PEA agonist 100%; activation, % at 3 µM; 0.99% of 360,000 active; AID 624467, 2012;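 active = activation above the mean activation of all test compounds in the run plus 3 SD, cut at about 38% in these data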
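System: CHO RD-HGA16 cells carrying human TAAR1 plus Gα16; Incubation: 17-24 h seeding, 75 min 37 °C dye, 30 min RT; Measured by: Fluo-8 fluorescence, 5 s baseline then 140 s kinetic read; Control set: DMSO and PEA EC100; Replication: single well for each compound.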
CHO parental Ca = ATP-evoked calcium signal inhibitors, parental CHO, primary screen, counter-screen for OX1R antagonist project, cell-based, fluorescence, Fluo-8 calcium dye | inhibition, % at 5.6 µM | 0.63% of 330,000 active | AID 463079, 2010 | parental CHO-K1, ATP-induced calcium, Fluo-8 fluorescence;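 active = inhibition above that plate's mean sample inhibition plus 3 SD, cut at about 26% in these data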
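Test system: parental CHO cells; detection: calcium-sensitive Fluo-8 fluorescence; evaluation: percent inhibition of calcium signal; also added: ATP as calcium-mobilizing challenge; repeats: one well per compound; control set: ATP-challenged DMSO wells low, unchallenged DMSO wells high; compound: single nominal dose of 5.6 µM per compound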
TAAR1 antag = human TAAR1 antagonists, primary screen, Fluo-8 calcium fluorescence, CHO RD-HGA16 cells; inhibition, % at 3 µM; Trace amine-associated receptor 1 (Homo sapiens), Q96RJ0; AID 624466, 2012; 1.5% of 360,000 active; antagonist;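 active = inhibition above a per-plate cutoff, the mean inhibition of test compounds on that plate plus 3 SD, cut at about 49% in these data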
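System: RD-HGA16 CHO cells with stable hTAAR1 and Gα16 | Probe or stimulus: EC80 β-phenethylamine stimulus | Dosing: 3 µM, single point | Times: Dye loading 75 min at 37 °C, then 30 min room temperature | Measured by: Fluo-8 calcium-sensitive fluorescence | Read-out basis: % inhibition of agonist calcium response | Replicates: n of 1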
OX1R antag-1 = OX1R (HCRTR1) antagonists, primary screen, fluorescence, CHO/OX1R cells, Fluo-8 calcium, orexin A | Orexin/Hypocretin receptor type 1 (Homo sapiens), O43613 | Fluo-8 calcium fluorescence | inhibition, % at 5 µM | 0.43% of 330,000 active;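 active = inhibition above its plate's threshold, mean inhibition of all tested compounds on the plate plus 3 SD, cut at about 37% in these data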
Target sequence (O43613 whole entry, looked up): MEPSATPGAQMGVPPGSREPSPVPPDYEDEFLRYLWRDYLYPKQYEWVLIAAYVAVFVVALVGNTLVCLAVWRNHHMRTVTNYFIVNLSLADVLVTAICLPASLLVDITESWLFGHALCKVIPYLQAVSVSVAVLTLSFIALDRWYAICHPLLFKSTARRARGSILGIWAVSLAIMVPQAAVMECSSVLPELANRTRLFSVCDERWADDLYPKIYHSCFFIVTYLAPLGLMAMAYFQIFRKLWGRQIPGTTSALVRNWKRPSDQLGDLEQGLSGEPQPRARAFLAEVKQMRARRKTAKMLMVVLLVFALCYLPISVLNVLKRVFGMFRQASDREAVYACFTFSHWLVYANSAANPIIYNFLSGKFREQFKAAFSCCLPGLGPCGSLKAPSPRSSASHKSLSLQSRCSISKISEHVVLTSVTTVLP
OX1R antag-2 = antagonists of human orexin 1 receptor (OX1R). inhibition, % at 6.6 µM. 1.8% of 330,000 active. AID 485270, 2010. OX1R-expressing cells, FRET antagonist read-out. Orexin/Hypocretin receptor type 1 (Homo sapiens), O43613; in the data active = inhibition mostly above about 38%, no sharp cut-off; inactive = mostly below about 40%
GPR7 antagonist = GPR7 receptor antagonists, primary screen, cell-based, fluorescence, single concentration; Neuropeptides B/W receptor type 1 (Homo sapiens), P48145; GPR7-expressing cells, fluorescence antagonist assay; inhibition, % at 4.4 µM; 1.1% of 290,000 active; AID 1861, 2009; in the data active = inhibition above about 16%, passing the limit was not always enough;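 also: cells stimulated with the agonist NPW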
Numbers stand for hits; - = inactive; . = no result shown. A selection: hits, their analogues and other compounds. The true share with any hit is near 4.5%.

SMILES	TAAR1 agonist	CHO parental Ca	TAAR1 antag	OX1R antag-1	OX1R antag-2	GPR7 antagonist
CCNCCNc1ccc([N+](=O)[O-])c2cccnc12	-	-	-	-	41.8	-
O=[N+]([O-])c1ccc(N2CCCC2)c2ncccc12	-	-	-	-	-	-
COc1ccc(/C=N\N=C(N)N)cc1	-	-	-	-	-	-
CC1CN(c2ccc([N+](=O)[O-])c3cccnc23)CC(C)N1 (configuration not stated)	-	-	-	-	79.4	-
CN1CCN(c2ccc([N+](=O)[O-])c(N/N=C3\CN4CCC3CC4)c2)CC1	-	-	-	-	56.0	-
O=C(COC(=O)c1cc(Br)cc(Br)c1O)NC12CC3CC(CC(C3)C1)C2	-	.	-	.	.	.
C(=NC1CCCCC1)c1c[nH]c2ccccc12	-	.	-	.	.	.
O=C(CCCc1ccc(N(CCCl)CCCl)cc1)NCc1ccccc1	-	.	-	.	.	.
CCCCC1(CC)COP(=O)(OCC(Cl)(Cl)Cl)OC1 (configuration not stated)	-	.	-	.	.	.
O=[N+]([O-])c1ccc(N(CCO)CCO)c2c1no[n+]2[O-]	-	.	-	.	.	.
CC1=CC2OC3CC4OC(=O)C=CC=CC(=O)OCCC(C)C(O)C(=O)OCC2(CC1)C4(C)C31CO1 (configuration not stated)	-	.	89.2	.	.	.
CCOc1cc2c(cc1OCC)-n1cccc1C(c1ccc(F)cc1)NC2 (configuration not stated)	-	-	-	-	-	-
CCNc1cc(N2CCN(C)CC2)ccc1[N+](=O)[O-]	-	-	-	-	50.6	-
CCCCCSc1cc(OC)c(CCN)cc1OC	40.5	-	-	-	-	-
CSCCC(c1nnnn1C1CCCCC1)N1CCC(n2c(=O)[nH]c3ccccc32)CC1 (configuration not stated)	-	.	62.3	.	.	.
O=C(O)C1(c2ccc(Cl)cc2)CCC1	-	-	-	-	-	-
CC1([N+](=O)[O-])COP(=O)(NC2CCCC2)OC1 (configuration not stated)	-	.	-	.	.	.
Brc1ccc2c(c1)-n1nncc1CN(CC1CCCCC1)C2	-	.	-	.	.	.
Cn1c(O)c(/C=C2/C=CC=N2)c(=O)[nH]c1=O	-	-	-	-	49.6	-
CCC1=Nc2cc(C(=O)N3CCC4(CC3)OCCO4)ccc2Sc2ccc(C)cc21	-	-	-	-	-	-
CC1=C(C)CC2(C(=O)NC(=S)NC2=O)C(C)C1 (configuration not stated)	-	.	-	.	.	.
O=C(O)c1cccc2nc3ccccc3nc12	-	-	-	-	48.3	-
C=CCCC1(C2=CCCCC2)C(=O)NC(=O)NC1=O	-	.	-	.	.	.
O=c1[nH]c2ccccc2n1C1CCN(C(c2nnnn2C2CCCCC2)C2CC2)CC1 (configuration not stated)	58.1	.	52.0	.	.	.
C=C(C)C(Cc1c(OC)ccc(C(=O)/C=C/c2ccc(O)cc2)c1O)OO (configuration not stated)	-	-	53.7	-	-	.
SMILES	TAAR1 agonist	CHO parental Ca	TAAR1 antag	OX1R antag-1	OX1R antag-2	GPR7 antagonist
COC(=O)C1=C(c2cccc(OCc3ccccc3)c2)C[C@@H]2CC[C@H]1N2C(=O)NCc1ccccc1	-	-	-	-	-	.
CCOc1ccc(-n2c(O)c(N=Nc3ccc([N+](=O)[O-])cc3)c(=O)[nH]c2=O)cc1	-	-	-	-	76.3	-
O=P(OCCCl)(OCCCl)OCCCl	-	.	-	.	.	.
O=C1C(Br)C2CCC1C2C(=O)O (configuration not stated)	-	.	-	.	.	.
NC(N)=N/N=C/c1ccc(N(c2ccccc2)c2ccccc2)cc1	77.2	-	-	-	-	-
NCCc1c(Cc2ccccc2)[nH]c2ccccc12	-	-	-	-	-	.
CC(=O)C1(c2ccccc2)CCNCC1	-	-	-	-	-	14.5
CCN1/C(=C/C=C/C2=[N+](CC)c3ccccc3C2(C)C)C(C)(C)c2ccccc21	263.0	.	105.6	.	.	.
C[n+]1c2ccccc2nc2ccc(NCCO)cc21	-	-	-	-	85.5	-
C[C@]12C=CC(=O)C=C1CC[C@@H]1[C@@H]2CC[C@]2(C)C(=O)CC[C@@H]12	-	.	-	.	.	.
CNc1cc(Cl)c2nonc2c1[N+](=O)[O-]	-	.	-	.	.	51.1
COc1cc(/C=C2\C[C@H]3[C@@H]4CC=C5C[C@@H](N6CCCC6)CC[C@]5(C)[C@H]4CC[C@]3(C)[C@H]2O)cc(OC)c1OC	-	.	-	.	.	.
COc1ccc(NC2Oc3cc4c(cc3C(c3cc(OC)c(OC)c(OC)c3)C2C)OCO4)cc1 (configuration not stated)	-	.	-	.	.	.
NC1=Nc2ccccc2Oc2ccccc21	39.6	-	-	-	-	-
O=C(NCC1=C(c2ccc3ccccc3c2)C[C@@H]2CC[C@H]1N2Cc1ccco1)c1cccnc1	-	.	-	.	.	.
Cc1ccc(OC(=O)N(C)C[C@H]2OCc3cnnn3CCCC(=O)N([C@@H](C)CO)C[C@@H]2C)cc1	-	.	-	.	.	.
O=c1[nH]c2ccccc2n1C1CCN(C(c2nnnn2Cc2ccccc2)C2CC2)CC1 (configuration not stated)	-	.	63.1	.	.	.
COc1cc2c(cc1OC)CN(c1ccc([N+](=O)[O-])c(C(F)(F)F)c1)CC2	-	-	-	-	47.7	-
Oc1ccc(CC2(N3CCCC3)CCCCC2)cc1	-	-	-	-	-	-
CC(C)(C)n1nnnc1C(CCc1ccccc1)N1CCC(n2c(=O)[nH]c3ccccc32)CC1 (configuration not stated)	-	.	-	.	.	.
CN(C)c1ccc(/C=C/[N+](=O)[O-])cc1	40.1	-	-	-	58.3	19.3
Oc1c(Cl)cccc1Cc1cc(Cl)cc(Cl)c1O	-	.	-	.	.	.
CC(=O)N1CCN(c2ccc([N+](=O)[O-])cc2C=C2C(=O)NC(=O)NC2=O)CC1	-	-	-	-	63.6	-
CCN(CC)S(=O)(=O)c1cc(NC(=O)C(C)N2CC=C(c3ccccc3)CC2)ccc1C (configuration not stated)	-	43.1	-	-	-	-
O=c1[nH]c(O)c(N=Nc2ccc(SC(F)F)cc2)c(=O)[nH]1	-	-	-	-	42.0	-
CN1CCCC2c3ccccc3CCC21 (configuration not stated)	-	.	-	.	.	.
CCCCCCC(C)(C)c1ccc([C@@H]2C[C@H](O)CC[C@H]2CCCO)c(O)c1	-	-	-	-	-	.
c1ccc(CCNCc2cccs2)cc1	38.9	.	-	.	.	-
Cn1c(O)c(C=Nc2ccc(F)cc2)c(=O)[nH]c1=O	-	-	-	-	-	-
